These results are taken from ChEMBL document CHEMBL3259662 (ACS Med Chem Lett, 2014).

Molecules are shown by their SMILES. In brackets after ≈: the same amount, converted by molar mass. Activity calls are given as the source filed them. The rule behind the calls is not given here. Peptide text beside a SMILES is read from it. * marks the point of attachment. Boc = CC(C)(C)OC(=O)*

One series relates to Candida albicans. Kind of series: Antifungal activity against Candida albicans by CLSI method. In kind it is functional, organism-based.
The next series concerns Aspergillus fumigatus. Kind of series: Antifungal activity against Aspergillus fumigatus by CLSI method. The class given is functional, organism-based.
The next series has as its system Escherichia coli. The series can be described thus: Antibacterial activity against Escherichia coli ATCC 35218 after 16 to 20 hrs by CLSI method. In kind it is functional, organism-based.
Another series deals with Nakaseomyces glabratus. The series can be described thus: Antifungal activity against Candida glabrata by CLSI method. In kind it is functional, organism-based.
For the next series, the system named is Pichia kudriavzevii. The series can be described thus: Antifungal activity against Candida krusei by CLSI method. The class given is functional, organism-based.
Series [1] deals with Cryptococcus neoformans. The series can be described thus: Antifungal activity against Cryptococcus neoformans ATCC 90113 after 70 to 74 hrs by CLSI method. The class given is functional, organism-based. The settings on record: for IC50 / MIC: Cryptococcus neoformans, ATCC 90113. A digest of the protocol: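 Growth inhibition of C. neoformans per the CLSI protocol. […] MIC is the lowest test concentration with no detectable growth. MFC is the lowest concentration killing 100% of the organism.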

The subject of a further series is SK-MEL. Kind of series: Cytotoxicity against human SK-MEL cells assessed as cell viability after 48 hrs by neutral red uptake assay. The class given is cell-based. The gist of the method:
(§1)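 Neutral red uptake assay in human cancer lines SK-MEL, KB, BT-549 and SK-OV-3 and in noncancerous mammalian kidney cells VERO and LLC-PK1. The highest tested concentration was 10 μg/mL.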

For a further series, the system named is KB. The series can be described thus: Cytotoxicity against human KB cells assessed as cell viability after 48 hrs by neutral red uptake assay. The class given is cell-based. The gist of the method: as §1
In the next series the test system is BT-549. Kind of series: Cytotoxicity against human BT549 cells assessed as cell viability after 48 hrs by neutral red uptake assay. In kind it is cell-based. The conditions noted are these: bt-549, 48 h. A digest of the protocol: as §1
The next series concerns SK-OV-3. Kind of series: Cytotoxicity against human SKOV3 cells assessed as cell viability after 48 hrs by neutral red uptake assay. In kind it is cell-based. The settings on record: sk-ov-3, 48 h. A digest of the protocol:
as §1

The next series concerns Vero. The series can be described thus: Cytotoxicity against African green monkey Vero cells assessed as cell viability after 48 hrs by neutral red uptake assay. The conditions noted are these: chlorocebus sabaeus. In kind it is cell-based. The gist of the method:
as §1

For a further series, the system named is LLC-PK1. The series can be described thus: Cytotoxicity against pig LLC-PK1 cells assessed as cell viability after 48 hrs by neutral red uptake assay. In kind it is cell-based, Sus scrofa. The conditions noted are these: llc-pk1, 48 h. A digest of the protocol:
as §1

Series [2] can be described thus: Selectivity index, ratio of cytotoxicity for human SK-MEL cells to IC50 for Cryptococcus neoformans ATCC 90113. In kind it is toxicity, cell-based. The settings on record: read-out: Selectivity Index.
Series [3] is described as follows: Selectivity index, ratio of cytotoxicity for human KB cells to IC50 for Cryptococcus neoformans ATCC 90113. In kind it is toxicity, cell-based. The conditions noted are these: read-out: Selectivity Index.
Series [4] is described as follows: Selectivity index, ratio of cytotoxicity for human BT549 cells to IC50 for Cryptococcus neoformans ATCC 90113. The class given is toxicity, cell-based, BT-549. The settings on record: read-out: Selectivity Index.
The nature of series [5]: Selectivity index, ratio of cytotoxicity for human SKOV3 cells to IC50 for Cryptococcus neoformans ATCC 90113. In kind it is toxicity, cell-based, SK-OV-3. The settings on record: read-out: Selectivity Index.
A short description of series [6]: Selectivity index, ratio of cytotoxicity for African green monkey Vero cells to IC50 for Cryptococcus neoformans ATCC 90113. In kind it is toxicity, cell-based. The settings on record: read-out: Selectivity Index.
Series [7] is described as follows: Selectivity index, ratio of cytotoxicity for pig LLC-PK1 cells to IC50 for Cryptococcus neoformans ATCC 90113. The class given is toxicity, cell-based. The conditions noted are these: read-out: Selectivity Index.
The test system of series [8] is Staphylococcus aureus. Kind of series: Antibacterial activity against Staphylococcus aureus ATCC 29213 by CLSI method. In kind it is functional, organism-based.
Series [9] concerns Staphylococcus aureus. Kind of series: Antibacterial activity against methicillin-resistant Staphylococcus aureus ATCC 33591 after 16 to 20 hrs by CLSI method. The class given is functional, organism-based.
Series [10] in a line: Retention time of the compound by reverse phase HPLC analysis. The class given is physicochemical. A digest of the protocol:
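Reverse-phase HPLC on a C-18 column (25 cm × 4.6 mm, 5 μM) at 1 mL/min over 40 min. The gradient ran 85−5% with A = 0.1% TFA in H2O and B = 0.1% TFA in CH3CN. Detection was at 220 nm.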

Series [11] concerns Cryptococcus neoformans. The series can be described thus: Ratio of amphotericin B MFC to compound MFC for Cryptococcus neoformans ATCC 90113 after 70 to 74 hrs by CLSI method. The class given is functional.
The subject of series [12] is Cryptococcus neoformans. Kind of series: Antifungal activity against Cryptococcus neoformans ATCC 90113 at 20 ug/ml after 70 to 74 hrs by CLSI method. The class given is functional, organism-based. The gist of the method: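 C. neoformans screened per the CLSI protocol at the highest tested concentration of 20 μg/mL. Compounds showing no activity at this level were scored not active.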

As for `CC(C)(C)OC(=O)N[C@@H](CCCNC(=N)N)C(=O)N[C@@H](Cc1c[nH]c(-c2ccc(C(C)(C)C)cc2)n1)C(=O)N[C@@H](CCCNC(=N)N)C(=O)NCc1ccccc1`, the result in the series with Candida albicans, in the series with Aspergillus fumigatus, in the series with Escherichia coli, with Nakaseomyces glabratus and in the series with Pichia kudriavzevii was inactive. In the series with Cryptococcus neoformans [1], this molecule displayed an MFC100 of 0.63 mg/L (≈ 0.798 µM). Further, the IC50 with Cryptococcus neoformans [1] worked out at 0.18 mg/L (≈ 0.228 µM); in the series with Staphylococcus aureus [8] it was 12.5 mg/L (≈ 15.9 µM); in the series on Staphylococcus aureus [9] (Staphylococcus aureus, ATCC 33591, read-out: IC50), 11.5 mg/L (≈ 14.6 µM). Also, the MIC against Cryptococcus neoformans [1] is 0.63 mg/L (≈ 0.798 µM); in the series on Staphylococcus aureus [8] it was 20 mg/L (≈ 25.3 µM); in the series with Staphylococcus aureus [9] (Staphylococcus aureus, ATCC 33591), 20 mg/L (≈ 25.3 µM). Further, the Activity in the series with SK-MEL, in the series on KB, in the series with BT-549, in the series on SK-OV-3, with Vero and in the series with LLC-PK1 was more than 10 µg/mL throughout. The selectivity ratio in series [2], in series [3], in [4], in [5], in [6] and in [7] was more than 55.6 throughout. Besides, the MBC100 entry in the series on Staphylococcus aureus [8] and in the series on Staphylococcus aureus [9] was “inactive” throughout. In [10], this molecule yielded a Retention_time of 24.41 min. The Ratio in the series on Cryptococcus neoformans [11] is 2.

As for `COC(=O)[C@H](CCCNC(=N)N)NC(=O)[C@H](Cc1c[nH]cn1)NC(=O)[C@H](CCCNC(=N)N)NC(=O)OC(C)(C)C` (Boc-Arg-His-Arg-OMe), the result with Candida albicans, with Aspergillus fumigatus, with Escherichia coli, in the series on Nakaseomyces glabratus, in the series with Pichia kudriavzevii and in the series on Cryptococcus neoformans [12] was inactive. The Activity with SK-MEL, in the series with KB, in the series with BT-549, with SK-OV-3, in the series on Vero and in the series with LLC-PK1 was more than 10 µg/mL in each case. In series [10], this molecule had a Retention_time of 10.75 min.

As for `COC(=O)[C@H](CCCNC(=N)N)NC(=O)[C@H](Cc1c[nH]cn1)NC(=O)[C@@H](N)CCCNC(=N)N` (H-Arg-His-Arg-OMe), the result with Candida albicans, with Aspergillus fumigatus, with Escherichia coli, in the series with Nakaseomyces glabratus, in the series on Pichia kudriavzevii and in the series on Cryptococcus neoformans [12] was inactive. In the series on Cryptococcus neoformans [1], this molecule displayed an IC50 of 19 mg/L (≈ 39.5 µM). In addition, the Activity in the series with SK-MEL, in the series on KB, in the series on BT-549, in the series with SK-OV-3, in the series on Vero and with LLC-PK1 was more than 10 µg/mL each time.

Take `COc1ccc(-c2nc(C[C@H](NC(=O)[C@@H](N)CCCNC(=N)N)C(=O)N[C@@H](CCCNC(=N)N)C(=O)NCc3ccccc3)c[nH]2)cc1`: the result in the series on Candida albicans, in the series with Aspergillus fumigatus, with Escherichia coli, in the series on Nakaseomyces glabratus and with Pichia kudriavzevii was inactive. In addition, the MFC100 in the series with Cryptococcus neoformans [1] turned out to be 0.63 mg/L (≈ 0.951 µM). In the series with Cryptococcus neoformans [1], this molecule yielded an IC50 of 0.43 mg/L (≈ 0.649 µM). The molecule also gave an MIC against Cryptococcus neoformans [1] of 0.63 mg/L (≈ 0.951 µM). The Activity in the series with SK-MEL, in the series with KB, in the series on BT-549, with SK-OV-3, with Vero and in the series on LLC-PK1 was more than 10 µg/mL throughout. In addition, the selectivity ratio in series [2], in [3], in series [4], in [5], in series [6] and in series [7] was more than 23.3 in each case. Further, the Ratio in the series on Cryptococcus neoformans [11] came out at 2.

For the molecule `COC(=O)[C@H](CCCNC(=N)N)NC(=O)[C@H](Cc1c[nH]c(-c2ccccc2)n1)NC(=O)[C@H](CCCNC(=N)N)NC(=O)OC(C)(C)C`, the result in the series with Candida albicans, in the series on Aspergillus fumigatus, in the series with Escherichia coli, in the series on Nakaseomyces glabratus, in the series with Pichia kudriavzevii and with Cryptococcus neoformans [12] was inactive. Also, the IC50 in the series on Cryptococcus neoformans [1] is 10.4 mg/L (≈ 15.8 µM). For the same molecule, the Activity in the series on SK-MEL, in the series on KB, in the series with BT-549, in the series with SK-OV-3, with Vero and in the series on LLC-PK1 was more than 10 µg/mL in each case. Moreover, the Retention_time in series [10] is on record as 11.89 min.

For the molecule `N=C(N)NCCC[C@H](NC(=O)[C@H](Cc1c[nH]c(-c2ccc(-c3ccccc3)cc2)n1)NC(=O)[C@@H](N)CCCNC(=N)N)C(=O)NCc1ccccc1`, the outcome with Candida albicans, in the series with Aspergillus fumigatus, with Escherichia coli, in the series with Nakaseomyces glabratus and in the series with Pichia kudriavzevii was inactive. The molecule further registered an MFC100 against Cryptococcus neoformans [1] of 0.16 mg/L (≈ 0.226 µM). Also, the values for the half-maximal inhibitory concentration (IC50) in the series on Cryptococcus neoformans [1], in the series on Staphylococcus aureus [8] and in the series on Staphylococcus aureus [9] were 0.1 mg/L (≈ 0.141 µM), 15.4 mg/L (≈ 21.7 µM) and “Not Active”, respectively. In the series on Cryptococcus neoformans [1], this molecule returned an MIC of 0.16 mg/L (≈ 0.226 µM). For the same molecule, the Activity in the series with SK-MEL, with KB, in the series on BT-549, in the series on SK-OV-3, in the series with Vero and with LLC-PK1 was more than 10 µg/mL throughout. Moreover, the selectivity ratio in [2], in [3], in series [4], in series [5], in series [6] and in series [7] was more than 100 each time. In addition, the MBC100 result in the series on Staphylococcus aureus [8] and in the series on Staphylococcus aureus [9] was “inactive” each time. Besides, the MIC entry in the series on Staphylococcus aureus [8] and with Staphylococcus aureus [9] was “inactive” each time. Moreover, in the series with Cryptococcus neoformans [11], the Ratio is 8.

For the molecule `COC(=O)[C@H](CCCNC(=N)N)NC(=O)[C@H](Cc1c[nH]c(-c2ccc(C)cc2)n1)NC(=O)[C@H](CCCNC(=N)N)NC(=O)OC(C)(C)C`, the outcome in the series on Candida albicans, in the series on Aspergillus fumigatus, in the series on Escherichia coli, in the series on Nakaseomyces glabratus, in the series on Pichia kudriavzevii and in the series on Cryptococcus neoformans [12] was inactive. In the series with Cryptococcus neoformans [1], this molecule returned an IC50 of 9.71 mg/L (≈ 14.5 µM). Further, the Activity in the series on SK-MEL, in the series on KB, in the series with BT-549, in the series with SK-OV-3, in the series with Vero and with LLC-PK1 was more than 10 µg/mL in each case. Moreover, the selectivity ratio in [2], in series [3], in [4], in [5], in [6] and in series [7] was more than 1 in each case. The same molecule returned a Retention_time in [10] of 14.76 min.

One may read the IC50 as the point on the concentration scale where inhibition reaches its midpoint. Broadly, the MIC is the least concentration at which growth counts as inhibited.
